FLuc stim CS: firefly luciferase counter-screen for stimulation assays; P08659; activation factor at 10 µM; 200,000 tested, under 10 active; ATPlite luciferase biochemical, luminescence, 10 min; 0 = ATP-free wells, 1 = DMSO control;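 active = luciferase activation factor, scaled between plate controls, of at least 2 with compound at 10 µM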
Target sequence (P08659 whole entry, looked up): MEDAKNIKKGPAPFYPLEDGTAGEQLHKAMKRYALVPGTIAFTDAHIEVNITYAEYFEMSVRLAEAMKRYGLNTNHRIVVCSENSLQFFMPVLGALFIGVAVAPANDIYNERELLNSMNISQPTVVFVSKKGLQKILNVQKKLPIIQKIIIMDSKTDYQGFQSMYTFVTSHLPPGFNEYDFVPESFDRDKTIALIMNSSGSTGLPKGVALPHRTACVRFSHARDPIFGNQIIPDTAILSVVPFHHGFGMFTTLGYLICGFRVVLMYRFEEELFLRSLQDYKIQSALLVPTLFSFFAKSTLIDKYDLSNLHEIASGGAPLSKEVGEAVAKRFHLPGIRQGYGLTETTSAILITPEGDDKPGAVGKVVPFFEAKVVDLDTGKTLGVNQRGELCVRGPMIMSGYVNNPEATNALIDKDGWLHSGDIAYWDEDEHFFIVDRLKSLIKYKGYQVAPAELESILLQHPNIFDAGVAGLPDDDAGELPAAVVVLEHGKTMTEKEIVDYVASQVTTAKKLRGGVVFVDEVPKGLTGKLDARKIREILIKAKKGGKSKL
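Assay system: Luciferase/luciferin detection reagent, cell-free biochemical luciferase assay / Also added: ATP substrate / Schedule: 10 min at ambient temperature / Measured by: luminescence measurement of luciferase light output / Benchmarks: low control with PBS replacing ATP, high control enzyme plus ATP without compound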
NF-kB expr up: raises NF-kB expression in human neuronal cells. NF-kB reporter expression; stronger effect = higher value. fold change at 12.5 µM. 190,000 tested, 1.6% active. AID 1239; in the data active = fold change above about 3.3
STAT1 act: increases IFN-gamma driven STAT1 reporter signal; activation (% of control), % at 5.5 µM; 200,000 tested, 2.6% active; NIH 3T3 STAT1-luciferase reporter, luminescence; 100% = IFN-gamma alone, no compound;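 active = activation above the screen-wide mean activation plus 3 SD, cut at about 130% in these data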;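 also: raw ratio to IFN-gamma control signal so 100% means no change and 0% no light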
APP transl inh: APP translation inhibition; SH-SY5Y APP 5'UTR-luciferase reporter, luminescence; inhibition, % at 2 µM; 190,000 tested, 0.82% active;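 active = inhibition above a set limit, derived from the sample mean plus 3 SD, cut at about 45% in these data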
FLuc inh counter: counter-screen for luciferase assay inhibitors: firefly luciferase inhibition; AID 1006; inhibition, % at 10 µM; 200,000 tested, 1.5% active; ATPLite firefly luciferase biochemical luminescence, 10 min; P08659;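 active = inhibition above about 50% when tested at 10 µM, limit read from the data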
APP 5'UTR act: activates APP 5'UTR luciferase reporter; activation, % at 2 µM; SH-SY5Y APP 5'UTR luciferase reporter, luminescence; zero percent = DMSO vehicle wells; 190,000 tested, 1% active; AID 1276;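 active = activation above a set limit, based on mean plus 3 SD of controls, cut at about 140% in these data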
STAT1 activ conf: confirmation of STAT1 signaling activators; NIH 3T3 STAT1-luciferase reporter, IFN-gamma potentiation, luminescence; 100% = IFN-gamma EC80 alone, no compound; shares compounds with STAT1 act; 1,200 tested, 97% active; activation (% of control), % at 5.7 µM;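 active = activation above a set limit carried over from the earlier primary STAT1 screen, cut at about 140% in these data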;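 also: simple ratio to median IFN-gamma plus DMSO wells so 0% means no light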
NFkB act: NF-kappaB activation in STAT1 activator counter-screen; shares compounds with STAT1 act; HEK293T NF-kB luciferase reporter, TNF-alpha stimulated, luminescence; 100% = TNF-alpha with vehicle only; activation (% of control), % at 5.7 µM; 1,200 tested, 43% active;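 active = activation above the mean of solvent-only control wells plus 3 SD, set per campaign, cut at about 130% in these data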;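 also: TNF-alpha given at a submaximal dose yielding about 80% of full reporter signal; values are well signal over median control so 100% means no change and 0% no light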
STAT3 act STAT1c: counter-screen for STAT1 activators: human STAT3 activation | shares compounds with STAT1 act | U3A cells STAT3-luciferase reporter, IL-6, luminescence; cells lack STAT1; 100 = IL-6 alone, no compound effect | AID 1316 | 1,200 tested, 46% active | activation (% of control), % at 5.7 µM;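 active = activation above the solvent-only control well mean plus 3 SD, set per plate batch, cut at about 110% in these data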;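 also: 0% = no luminescence and 100% = median IL-6 plus DMSO wells; higher means more STAT3 reporter activation so hits are non-selective activators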
* hit, by the source's call; x = not tested or not shown. Sampled rows, rich in hits. Any-hit rate of the full collection: about 4.8%.

SMILES | FLuc stim CS | NF-kB expr up | STAT1 act | APP transl inh | FLuc inh counter | APP 5'UTR act | STAT1 activ conf | NFkB act | STAT3 act STAT1c
CCCOc1ccc(NC(=O)C(=O)NCCCn2ccnc2)cc1 | 1 | 1.05 | 96.0 | -7.0 | -1.4 | 7.0 | x | x | x
N#C/C(=C/c1ccc(N2CCCCC2)o1)C(=O)Nc1ccc2ccccc2c1 | 0.7 | 1.09 | 112.9 | -18.0 | 29.1 | 18.0 | x | x | x
COc1ccc(NS(=O)(=O)c2cc(NC(=O)c3cccc(OCc4c(C)noc4C)c3)ccc2OC)cc1 | 1 | 0.77 | 99.4 | -0.2 | -4.8 | 0.2 | x | x | x
Cc1nc2c(-c3ccccc3)c(C)nn2c(N)c1-c1ccccc1 | 0.3 | 2.25 | 158.9* | -198.8 | 67.9* | 198.8* | 206.2* | 141.1* | 109.9
CC(C)[C@H](NC(=O)c1ccccc1Cl)C(=O)OCc1cc(=O)n2cc(Br)ccc2n1 | 1 | 0.95 | 99.2 | 8.4 | 1.9 | -8.4 | x | x | x
NC(=O)C1CCN(C(=O)COc2ccc(S(=O)(=O)NCc3ccccc3)cc2Cl)CC1 | 1 | 1.03 | 89.9 | 23.0 | -4.8 | -23.0 | x | x | x
Cc1ccc2nc(N3C(=O)C(O)=C(C(=O)c4cc5ccccc5o4)C3c3cccs3)sc2c1 (stereo not given) | 0.7 | 3.7* | 153.8* | -160.4 | 29.2 | 160.4* | 162.4* | 124.0 | 123.1*
S=C(c1ccc(-c2ccc(Cl)c(Cl)c2)o1)N1CCOCC1 | 0.8 | 5.33* | 157.4* | -133.5 | 20.3 | 133.5 | 201.8* | 143.7* | 118.8*
Cc1nc2ccc(NC(=O)Cc3cccc(F)c3)cc2s1 | 1 | 1.58 | 114.8 | -58.9 | 4.2 | 58.9 | x | x | x
COc1ccc(C(CNC(=O)Cc2c(F)cccc2Cl)N2CCCCC2)cc1 (stereo not given) | 1.1 | 1.11 | 98.9 | -1.1 | -9.3 | 1.1 | x | x | x
CC(C)(C)c1ccc(C(=O)Nc2ccc([N+](=O)[O-])cn2)cc1 | 0.9 | 2.2 | 151.2* | -131.1 | 9.2 | 131.1 | 212.9* | 135.5* | 98.5
CC(=O)N1N=C(c2ccc(C)cc2)OC1c1ccc(C(C)C)cc1 (stereo not given) | 1 | 4.3* | 165.6* | -115.5 | -0.1 | 115.5 | 217.4* | 146.1* | 145.8*
COc1ccc(-c2nc3ccccc3nc2-c2ccccc2)cc1 | 1 | 0.87 | 95.8 | -7.0 | -4.5 | 7.0 | x | x | x
O=C(Nc1nc2c(s1)C(=O)CCC2)c1ccccc1 | 0.3 | 3 | 152.9* | -148.3 | 65.8* | 148.3* | 185.3* | 111.0 | 95.9
Cc1ccc(-c2csc3ncnc(SCc4ccc(C(=O)O)cc4)c23)cc1 | 1 | 1.04 | 104.3 | -2.3 | -4.0 | 2.3 | x | x | x
CNC(=O)c1c(NC(=O)c2nc3ccccc3s2)sc2c1CCC2 | 1 | 0.52 | 168.7* | -78.8 | 1.2 | 78.8 | 189.4* | 136.0* | 132.6*
CN(C)c1ccc(/C=C/c2nnnn2-c2ccccc2)cc1 | 0.9 | 3.92* | 171.8* | -131.9 | 9.6 | 131.9 | 187.0* | 133.9* | 117.8*
Cc1cc(OCCn2cnc3ccccc3c2=O)ccc1[N+](=O)[O-] | 1.1 | 1.12 | 109.4 | 8.7 | -5.8 | -8.7 | x | x | x
O=C(Nc1ccc2c(c1)CCC2)c1ccccc1Br | 0.7 | 1.15 | 154.5* | -218.9 | 30.4 | 218.9* | 218.2* | 138.1* | 112.1*
CCOc1nc(C)ccc1-c1noc(-c2ccccn2)n1 | 1 | 1.42 | 112.6 | -16.3 | 4.7 | 16.3 | x | x | x
CCOc1ccc(C(=O)Nc2ccc(Cl)cn2)cc1Cl | 1 | 4.86* | 157.6* | -153.1 | 4.6 | 153.0* | 187.6* | 136.6* | 99.0
COc1cc(/C=N/OCC(=O)NC2CCCCC2C)ccc1OCc1ccc(Cl)cc1 (stereo not given) | 0.9 | 4.96* | 157.7* | -140.9 | 10.0 | 140.9* | 181.7* | 133.7* | 107.1
Cn1c(C(=O)Nc2ccc3c(c2)OCO3)cc2sccc21 | 0.5 | 8.88* | 193.0* | -153.3 | 53.2* | 153.3* | 210.4* | 146.7* | 141.6*
O=C(Nc1ccc2oc(-c3ccncc3)nc2c1)c1ccccc1 | 1 | 1.03 | 107.2 | -0.9 | 0.7 | 0.9 | x | x | x
Cc1cc(N2CCCC2=O)cc(C)c1CN1C(=O)c2ccccc2C1=O | 1.1 | 1 | 93.1 | 6.9 | -6.0 | -6.9 | x | x | x
SMILES | FLuc stim CS | NF-kB expr up | STAT1 act | APP transl inh | FLuc inh counter | APP 5'UTR act | STAT1 activ conf | NFkB act | STAT3 act STAT1c
CC(C)c1ccc(COc2ccc(C(=O)N3CCOCC3)cc2)cc1 | 1 | 1.11 | 82.7 | -9.2 | -4.4 | 9.2 | x | x | x
CCCC(=O)Nc1cccc(-c2nc3cc(C)c(C)cc3o2)c1 | 0.6 | 3.05 | 176.9* | -134.6 | 39.6 | 134.6 | 201.4* | 128.4 | 107.3
Cc1ccc(/C=C(\C#N)c2nc3ccccc3[nH]2)s1 | 0.5 | 6.07* | 162.5* | -215.2 | 46.6 | 215.2* | 222.2* | 137.3* | 101.2
CCOC(=O)CC(=O)NC1(Cc2ccc(O)cc2)CCCCC1 | 1 | 1.06 | 102.6 | -17.8 | 0.2 | 17.8 | x | x | x
Cc1ccnc(NC(=S)NC(=O)c2cccs2)c1 | 0.1 | 3.67* | 237.4* | -130.1 | 87.2* | 130.1 | 262.6* | 166.0* | 132.4*
CC(C)C(=O)Nc1ccc(NC(=O)c2cccc(F)c2)cn1 | 1 | 1.63 | 120.5 | -56.0 | -3.2 | 56.0 | x | x | x
COc1ccc(C(=O)Nc2ccc(SC(F)F)cc2)cc1 | 0.8 | 3.13 | 164.1* | -164.3 | 18.7 | 164.3* | 182.0* | 141.3* | 88.7
COc1cc(/C=C(\C#N)c2nc3ccccc3[nH]2)cc(OC)c1O | 0.9 | 0.74 | 123.5 | -21.2 | 9.6 | 21.2 | x | x | x
COc1ccc(S(=O)(=O)Nc2cc(Sc3ncn[nH]3)c(O)c3ccccc23)cc1 | 1 | 0.18 | 89.1 | 8.8 | -0.9 | -8.8 | x | x | x
NNC(=O)c1cc(Cl)ccc1Cl | 1 | 1.17 | 100.8 | 18.7 | -4.5 | -18.7 | x | x | x
CCOc1ccc(/C=C/C(=O)c2ccc(-c3ccccc3)cc2)cc1 | 1 | 0.87 | 96.8 | -11.3 | 0.1 | 11.3 | x | x | x
Cc1c(-c2ccccc2)[nH]n2c(=O)c3c(nc12)CCCC3 | 0.9 | 2.08 | 154.9* | -51.5 | 10.7 | 51.5 | 173.9* | 130.3 | 116.6*
CCc1nnc(NC(=O)[C@@H](NC(=O)c2cccc(S(=O)(=O)N(CC)CC)c2)C(C)C)s1 | 1 | 1.09 | 101.9 | -14.2 | 1.0 | 14.2 | x | x | x
O=C(NCc1ccccc1)N(Cc1nc2ccccc2c(=O)[nH]1)C1CCCC1 | 1.1 | 0.8 | 100.6 | -23.7 | -7.4 | 23.7 | x | x | x
N#C/C(=C/c1ccc(N2CCCCC2)o1)C(=O)Nc1ccc(Cl)cc1 | 0.7 | 1.53 | 154.9* | -35.5 | 31.1 | 35.5 | 182.5* | 130.5 | 89.8

Compound activity from PubChem.
